{"source": "ChEMBL document CHEMBL3992522", "about": "“Antileishmanial Activity of Pyrazolopyridine Derivatives and Their Potential as an Adjunct Therapy with Miltefosine” (J Med Chem, 2017)", "key": {"Leishmania donovani [1]": {"test_system": "Leishmania donovani", "assay": "Antileishmanial activity against Leishmania donovani MHOM/IN/80/DD8 amastigote forms harboring luciferase gene infected in mouse J774 cells after 72 hrs by Steady-Glo reagent based luminescence assay", "assay_type": "functional, cell-based", "conditions": "MHOM/IN/80/DD8, J774, 72 h"}, "Leishmania donovani [2]": {"test_system": "Leishmania donovani", "assay": "Antileishmanial activity against Leishmania donovani MHOM/IN/80/DD8 promastigote forms harboring luciferase gene after 72 hrs by Steady-Glo reagent based two fold dilution assay", "assay_type": "functional", "conditions": "MHOM/IN/80/DD8, 72 h", "outline": "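Promastigotes or J774-resident amastigotes treated 72 h with six two-fold dilutions from 200 µM down to 6.25 µM. Luciferase RLU fitted by four-parameter Hill non-linear regression to derive the […] inhibitory concentration (MIC).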"}, "Leishmania donovani [3]": {"test_system": "Leishmania donovani", "assay": "Antileishmanial activity against Leishmania donovani MHOM/IN/80/DD8 promastigote forms harboring luciferase gene at 7.19 uM up to 72 hrs by MTT assay relative to control", "assay_type": "functional", "conditions": "MHOM/IN/80/DD8, 72 h"}, "Leishmania donovani [4]": {"test_system": "Leishmania donovani", "assay": "Antileishmanial activity against Leishmania donovani MHOM/IN/80/DD8 amastigote forms harboring luciferase gene infected in mouse J774 cells at 4.05 uM up to 72 hrs by Giemsa staining based assay relative to control", "assay_type": "functional", "conditions": "MHOM/IN/80/DD8, J774, 72 h", "outline": "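J774 macrophages in chamber slides infected with Dd8 promastigotes (1:10 cell:parasite in methods; 1:8 in legend) for 24 h, then treated 48 and 72 h. Cells methanol-fixed, stained with 20% Giemsa. Amastigotes per 100 macrophages counted against untreated infected controls.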"}, "[5]": {"assay": "Stability in pH 6.5 simulated intestinal fluid at 5 ug/ml after 120 mins by HPLC method", "outline": "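Incubated in simulated gastric fluid (pH 1.2) or simulated intestinal fluid (pH 6.5); percentage remaining intact determined after 120 min.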"}, "Liver": {"test_system": "Liver", "assay": "Intrinsic clearance in mouse liver S9 fractions assessed per mg protein at 1 mM in presence of NADPH by HPLC method", "assay_type": "ADME", "conditions": "s9, 1000 µM"}, "Leishmania donovani [6]": {"test_system": "Leishmania donovani", "assay": "Antileishmanial activity against Leishmania donovani amastigote forms infected in Balb/c mouse assessed as inhibition of parasitic burden in spleen at 200 mg/kg, ip administered for 5 consecutive days measured on day 7 post last treatment by Giemsa staining based assay relative to control", "assay_type": "functional", "conditions": "Leishmania donovani, ip, 168 h"}, "Leishmania donovani [7]": {"test_system": "Leishmania donovani", "assay": "Antileishmanial activity against Leishmania donovani amastigote forms infected in Balb/c mouse assessed as inhibition of parasitic burden in liver at 200 mg/kg, ip administered for 5 consecutive days measured on day 7 post last treatment by Giemsa staining based assay relative to control", "assay_type": "functional", "conditions": "Leishmania donovani, ip, 168 h"}, "Leishmania donovani [8]": {"test_system": "Leishmania donovani", "assay": "Antileishmanial activity against Leishmania donovani amastigote forms infected in Balb/c mouse assessed as inhibition of parasitic burden in spleen at 50 mg/kg, ip administered for 5 consecutive days measured 1 week post last treatment by Giemsa staining based assay relative to control", "assay_type": "functional", "conditions": "168 h"}, "Leishmania donovani [9]": {"test_system": "Leishmania donovani", "assay": "Antileishmanial activity against Leishmania donovani amastigote forms infected in Balb/c mouse assessed as inhibition of parasitic burden in spleen at 50 mg/kg, ip administered for 5 consecutive days measured up to 7 weeks post treatment by Giemsa staining based assay", "assay_type": "functional, organism-based"}, "Leishmania donovani [10]": {"test_system": "Leishmania donovani", "assay": "Antileishmanial activity against Leishmania donovani amastigote forms infected in Balb/c mouse assessed as inhibition of parasitic burden in liver at 25 mg/kg, ip co-treated with 5 mg/kg, po miltefosine administered for 5 consecutive days measured on day 4 and 7 post last treatment by Giemsa staining based assay relative to control", "assay_type": "functional", "outline": "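Combination study with seven groups of 5 infected BALB/c mice, including vehicle (8% DMSO i.p.), infected untreated and miltefosine-alone groups. Treatment daily for 5 days, test compound i.p. and miltefosine orally. Mice killed on days 4 and 7 post-treatment; liver and spleen parasite load counted on Giemsa-stained stamp smears and expressed as LDU relative to infected untreated mice. Mean ± SD, n = 5, three independent experiments.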"}, "Leishmania donovani [11]": {"test_system": "Leishmania donovani", "assay": "Antileishmanial activity against Leishmania donovani amastigote forms infected in Balb/c mouse assessed as reduction in liver weight at 12.5 to 200 mg/kg, ip administered for 5 consecutive days", "assay_type": "functional, organism-based"}, "Leishmania donovani [12]": {"test_system": "Leishmania donovani", "assay": "Antileishmanial activity against Leishmania donovani amastigote forms infected in Balb/c mouse assessed as reduction in spleen weight at 12.5 to 200 mg/kg, ip administered for 5 consecutive days", "assay_type": "functional, organism-based"}, "Mus musculus [13]": {"test_system": "Mus musculus", "assay": "Increase in IL-12 level in Balb/c mouse splenocytes infected with Leishmania donovani amastigote forms at 25 mg/kg, ip co-treated with 5 mg/kg, po miltefosine administered for 5 consecutive days measured on day 4 post last treatment by sandwich ELISA relative to control", "assay_type": "functional", "outline": "(§1)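 Splenocytes (2×10^6) from treated infected BALB/c mice taken on day 4 or 7 post-treatment. Cultured in phenol-red-free RPMI 1640 with 5 μg/mL soluble L. donovani antigen for 72 h at 37 °C, 5% CO2. Supernatant cytokines measured by sandwich ELISA against a standard curve. Mean ± SD, n = 5 mice per group, three independent experiments.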"}, "Mus musculus [14]": {"test_system": "Mus musculus", "assay": "Decrease in IL-10 level in Balb/c mouse splenocytes infected with Leishmania donovani amastigote forms at 25 mg/kg, ip co-treated with 5 mg/kg, po miltefosine administered for 5 consecutive days measured on day 7 post last treatment by sandwich ELISA relative to control", "assay_type": "functional", "outline": "as §1"}, "Mus musculus [15]": {"test_system": "Mus musculus", "assay": "Increase in iNOS mRNA expression level in Balb/c mouse splenocytes infected with Leishmania donovani amastigote forms at 25 mg/kg, ip cotreated with 5 mg/kg, po miltefosine for 5 consecutive days measured on day 4 post last treatment by RT-PCR assay relative to control", "assay_type": "functional", "outline": "(§2)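 Infected BALB/c mice dosed for 5 consecutive days (test compound i.p. in 8% DMSO, miltefosine oral), n = 5 per group; splenocytes taken day 4 and day 7 post-treatment. Total RNA extracted and iNOS mRNA quantified by real-time PCR, normalized to mouse β-actin, expressed as fold change over uninfected controls.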"}, "Mus musculus [16]": {"test_system": "Mus musculus", "assay": "Increase in iNOS mRNA expression level in Balb/c mouse splenocytes infected with Leishmania donovani amastigote forms at 25 mg/kg, ip cotreated with 5 mg/kg, po miltefosine for 5 consecutive days measured on day 7 post last treatment by RT-PCR assay relative to control", "assay_type": "functional", "outline": "as §2"}, "Mus musculus [17]": {"test_system": "Mus musculus", "assay": "Increase in iNOS-mediated NO generation in Balb/c mouse splenocytes infected with Leishmania donovani amastigote forms at 25 mg/kg, ip cotreated with 5 mg/kg, po miltefosine for 5 consecutive days measured on day 4 post last treatment followed by soluble Leishmania donovani promastigote antigen-stimulation for 72 hrs by Griess assay relative to control", "assay_type": "functional", "outline": "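Splenocytes from treated infected BALB/c mice (5-day regimen, i.p. test compound, oral miltefosine; n = 5) isolated day 4 and day 7 post-treatment. Cultured in phenol red-free RPMI 1640 with 5 μg/mL SLA for 72 h at 37 °C, 5% CO2. Supernatant nitrite measured by Griess assay at 540 nm against a sodium nitrite standard curve.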"}, "Leishmania donovani [18]": {"test_system": "Leishmania donovani", "assay": "Induction of apoptosis in Leishmania donovani MHOM/IN/80/DD8 promastigote forms assessed as cell rounding at IC50 after 48 hrs by propidium iodide staining based fluorescent microscopic method", "assay_type": "functional"}, "[19]": {"assay": "AUC (0 to infinity) in Swiss mouse at 50 mg/kg, po by LC-MS/MS analysis", "assay_type": "ADME, organism-based", "set-up": "dose 50 mg/kg, route oral, time infinity", "conditions": "in vivo"}, "Leishmania donovani [20]": {"test_system": "Leishmania donovani", "assay": "Antileishmanial activity against Leishmania donovani amastigote forms infected in Balb/c mouse assessed as inhibition of parasitic burden in spleen at 25 mg/kg, ip administered for 5 consecutive days measured on day 7 post last treatment by Giemsa staining based assay relative to control", "conditions": "168 h"}}, "note": "Calls of active or inactive are those of the source. The rule behind the calls is not given here.", "data": [{"smiles": "COc1ccc(C2C3=C(CCC3=O)Nc3c2c(-c2c[nH]c4ccccc24)nn3-c2ccc(Cl)c(Cl)c2)cc1OC", "note": "(stereo unspecified)", "values": [{"measurement": "IC50", "setting": "Leishmania donovani [1]", "value": 4.05, "unit": "µM"}, {"measurement": "MIC", "setting": "Leishmania donovani [2]", "value": 50, "unit": "µM"}, {"measurement": "inhibition at 7.19 µM", "setting": "Leishmania donovani [3]", "value": "> 95", "unit": "%"}, {"measurement": "inhibition at 4.05 µM", "setting": "Leishmania donovani [4]", "value": "> 93", "unit": "%"}, {"measurement": "Stability", "setting": "[5]", "value": 99, "unit": "%"}, {"measurement": "CLH", "setting": "Liver", "value": 27.47, "unit": "µL/min"}, {"measurement": "inhibition in vivo at 200 mg/kg", "setting": "Leishmania donovani [6]", "value": 90, "unit": "%"}, {"measurement": "inhibition in vivo at 200 mg/kg", "setting": "Leishmania donovani [7]", "value": 93, "unit": "%"}, {"measurement": "inhibition in vivo at 50 mg/kg", "setting": "Leishmania donovani [8]", "value": "> 93", "unit": "%"}, {"measurement": "inhibition", "setting": "Leishmania donovani [9]", "value": "Active"}, {"measurement": "inhibition (INH)", "setting": "Leishmania donovani [10]", "value": ">92", "unit": "%"}, {"measurement": "Activity", "setting": "Leishmania donovani [11]", "value": "Active"}, {"measurement": "Activity", "setting": "Leishmania donovani [12]", "value": "Active"}, {"measurement": "fold change (FC)", "setting": "Mus musculus [13]", "value": 12.7}, {"measurement": "inhibition (INH)", "setting": "Mus musculus [14]", "value": 94, "unit": "%"}, {"measurement": "fold change (FC)", "setting": "Mus musculus [15]", "value": 11.8}, {"measurement": "fold change (FC)", "setting": "Mus musculus [16]", "value": 8.5}, {"measurement": "fold change (FC)", "setting": "Mus musculus [17]", "value": 5.6}, {"measurement": "Activity", "setting": "Leishmania donovani [18]", "value": "Active"}, {"measurement": "AUC(0-inf)", "setting": "[19]", "value": 31.7, "unit": "µM·h"}, {"measurement": "inhibition in vivo at 25 mg/kg", "setting": "Leishmania donovani [20]", "value": "> 59", "unit": "%"}]}]}
